The species named for one experiment is Rattus norvegicus. The experiment is described as follows: Inhibition of rat ventricular muscle strip contractility. It counts as functional. As to conditions: Muscle tissue. The method, boiled down: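 Rat right ventricular muscle strips were held in water-jacketed baths of Krebs-Henseleit solution at 30 °C, aerated with O2-CO2 (95:5), at 0.5 g resting tension. Contraction was evoked by electrical stimulation and recorded on a polygraph. IC50 was taken from inhibition of contraction, using three to five experiments.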
One may read the IC50 as the point on the concentration scale where inhibition reaches its midpoint. A higher IC50 goes with weaker potency. As for `CC1CCC2(O)C3(C)CC4(O)OC2(C1O)C1(O)C3(O)C(OC(=O)c2ccc[nH]2)C(O)(C(C)C)C41C` (centres undefined), the IC50 is 34 nM.

The species entered for a further experiment is Rattus norvegicus. The experiment is described as follows: Potency relative to ryanodine inhibiting rat ventricular muscle strip contractility. It counts as functional, Muscle tissue.
Details: not given
The method, boiled down: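 Right ventricular muscle strips from rat suspended in Krebs-Henseleit solution at 30 °C, aerated O2-CO2 95:5; resting tension 0.5 g. Contraction evoked by electrical stimulation was recorded and its inhibition measured. IC50 values are expressed relative to ryanodine; three to five experiments.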
`CC1CCC2(O)C3(C)CC4(O)OC2(C1O)C1(O)C3(O)C(OC(=O)c2ccc[nH]2)C2(OC2(C)C)C41C` (stereo in doubt; 25) registered a Potency of 24.
On the same count and under the same terms, in the case of `CC1CCC2(O)C3(C)CC4(O)OC2(C1O)C1(O)C3(O)C(OC(=O)c2ccc[nH]2)C2(OC2(C)C)C41C` (stereo in doubt; 26) it was 3.4.
For `C=C1CCC2(O)C3(C)CC4(O)OC2(C1O)C1(O)C3(O)C(OC(=O)c2cccn2C)C(O)(C(C)C)C41C` (centres undefined), the Potency is 100.
On the same count and under the same terms, in the case of `C=C1CCC2(O)C3(C)CC4(O)OC25C1OP(=O)(NC)OC51C3(O)C(OC(=O)c2ccc[nH]2)C(O)(C(C)C)C41C` (centres undefined) it was <3.5; in that of `C=C1CCC23OB(O)OC45C(OC(=O)c6ccc[nH]6)C(O)(C(C)C)C6(C)C(O)(CC24C)OC3(C1O)C56O` (centres undefined), 28; in that of `CC1CCC2(O)C3(OC4(O)CC2(C)C2(O)C(OC(=O)c5ccc[nH]5)C(O)(C(C)C)C4(C)C23)C1O` (centres undefined), 64.
The same measure, in the same setting: the result for `C=C1CCC23OB(c4ccsc4)OC45C(OC(=O)c6ccc[nH]6)C(O)(C(C)C)C6(C)C(O)(CC24C)OC3(C1O)C56O` (centres undefined) reads 52; that for `CC1CCC2(O)C3(OC4(O)CC2(C)C2(NO)C(OC(=O)c5ccc[nH]5)C(O)(C(C)C)C4(C)C23)C1O` (centres undefined), 4.9; that for `C=C1CCC23OB(CC)OC45C(OC(=O)c6ccc[nH]6)C(=C(C)C)C6(C)C(O)(CC24C)OC3(C1O)C65O` (centres undefined), 26.
As to `CONC12C(OC(=O)c3ccc[nH]3)C(O)(C(C)C)C3(C)C1C14OC3(O)CC2(C)C1(O)CCC(C)C4O` (centres undefined), the Potency was <1.1.
Still for that read-out and setting: in the case of `CC1CCC2(O)C3(C)CC4(O)OC2(C1O)C1(O)C3(O)C(OC(=O)c2ccc[nH]2)C(O)(C(C)C)C41C` (centres undefined) it was 100; in that of `CC1CCC2(O)C3(C)CC4(O)OC2(C1O)C1(O)C3(O)C(OC(=O)c2ccc[nH]2)C(O)(C(C)(C)O)C41C` (centres undefined), 26.
Turning to `C=C1CCC23OB(C)OC45C(OC(=O)c6ccc[nH]6)C(O)(C(C)C)C6(C)C(O)(CC24C)OC3(C1O)C56O` (centres undefined), the Potency worked out at 100.
